ABCG2 inh – blocks JC-1 efflux by human ABCG2 transporter; Q9UNQ0; IgMXP3 cells, flow cytometry; inhibition, % at 6.6 µM; hit rate 0.1% among 190,000;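 active = inhibition above 80%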;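 note: 0% = DMSO and 100% = nicardipine control wells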
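test system = two drug-resistant human cell lines, ABCG2 and ABCB1 | amount = 3 million cells/mL final, two lines in 1:1 ratio | reagent = JC-1 transporter substrate | doses = one concentration, 6.6 µM final | incubation = 10 min at 25 °C | signal = flow cytometric JC-1 green MFI at 530 nm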
EP2 modulator – modulators of human EP2 prostaglandin E2 receptor | EP2-expressing cells, cAMP HTRF FRET, PGE2 co-stimulation | induction, % at 25 µM | hit rate 0.83% among 260,000 | AID 940;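 active = compounds whose cAMP rise, as percent of the full-agonist control response, exceeds 60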;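 note: rat C6 glioma line stably carrying human EP2 under a CMV promoter; the protocol text gives 20 µM as final concentration; 100% = response of wells given 1 µM PGE2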
Target sequence (P43116 whole entry, looked up): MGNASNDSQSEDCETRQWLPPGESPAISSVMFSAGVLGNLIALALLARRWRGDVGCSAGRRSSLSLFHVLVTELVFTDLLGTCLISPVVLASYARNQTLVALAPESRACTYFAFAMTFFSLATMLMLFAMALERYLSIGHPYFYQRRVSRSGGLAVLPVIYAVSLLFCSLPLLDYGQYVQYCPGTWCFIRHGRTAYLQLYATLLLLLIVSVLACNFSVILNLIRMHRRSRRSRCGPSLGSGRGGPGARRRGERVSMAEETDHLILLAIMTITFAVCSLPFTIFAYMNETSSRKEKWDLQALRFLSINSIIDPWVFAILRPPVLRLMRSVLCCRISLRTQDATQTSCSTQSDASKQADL
RBBP9 inh – human RBBP9 hydrolase inhibition; O75884; recombinant RBBP9, FP-Rh probe fluorescence polarization; inhibition, % at 7.94 µM; hit rate 0.2% among 220,000; AID 1515;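 active = inhibition above the campaign mean of all tested compounds plus 3 SD, cut at about 14% in these data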;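 note: plate controls were DMSO wells with RBBP9 for no effect and wells lacking RBBP9 protein for full effect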
Target sequence (O75884 whole entry, looked up): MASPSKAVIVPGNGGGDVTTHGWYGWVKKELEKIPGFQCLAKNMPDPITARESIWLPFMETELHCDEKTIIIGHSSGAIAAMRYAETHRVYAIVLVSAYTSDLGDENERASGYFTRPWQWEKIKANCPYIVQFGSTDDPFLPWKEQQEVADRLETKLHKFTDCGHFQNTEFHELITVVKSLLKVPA
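System: RBBP9 protein / Quantity: 2.5 µM RBBP9 dispensing solution, before mixing / Also added: Serine-hydrolase probe FP-Rh, 375 nM pre-mixing / Dosing: 7.94 µM single dose, 0.794% DMSO / Timing: enzyme-compound preincubation 30 min, then probe labeling 45 min, 25 °C / Signal: FP readout at 525/598 nm / Controls: DMSO-treated enzyme wells and wells lacking RBBP9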
EP2 antag – inhibitors of human EP2 prostaglandin E2 receptor; hit rate 0.52% among 260,000; inhibition, % at 25 µM; AID 1422; C6 glioma cells expressing human EP2, cAMP TR-FRET; cells stimulated with saturating PGE2; P43116;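 active = percent inhibition above 40 after rounding to a whole number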;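 note: rat C6 glioma host cells with rolipram phosphodiesterase inhibitor present; the protocol text gives 20 µM as final concentration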
ABCB1 inh – human ABCB1 inhibition, ABCG2 as counter-screen; hit rate 0.067% among 190,000; inhibition, % at 6.6 µM; P08183; CCRF-Adr cells, JC-1 efflux, flow cytometry; in the data active = inhibition above about 40%;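 note: 0% = vehicle and 100% = reference inhibitor; higher value means more JC-1 retained so stronger ABCB1 efflux block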
* = called active by the depositor; nt = no result given; ! = a repeat was not active. In the library only some 1.5% were active in any assay of this set; here they are far more common.

SMILES	ABCG2 inh	EP2 modulator	RBBP9 inh	EP2 antag	ABCB1 inh
Cc1nc(-c2ccccn2)sc1C(=O)Nc1ccc(Cl)c(Cl)c1	-3	-31	-17	52*	-2
COC(=O)c1cc2occc2n1Cc1c(F)cccc1Cl	2	64*	-3	15	0
COc1ccc(OC)c(C2C(C(=O)Nc3nc4ccccc4s3)=C(C)NC3=C2C(=O)CCC3)c1 (configuration not stated)	11	-35	-11	6	6
Cc1csc(N/N=C/c2ccc(O)c([N+](=O)[O-])c2)n1	1	8	0	3	-1
COc1ccc(OC)c(Nc2nc(NCCC(C)C)nc(N)c2[N+](=O)[O-])c1	nt	63*	-10	8	nt
CN(C)S(=O)(=O)c1ccc(Nc2ccc(O)c3c2C(=O)c2c([N+](=O)[O-])ccc(O)c2C3=O)cc1	nt	-34	nt	59*	nt
CN1c2cccc3cccc(c23)N(C)C1c1cccs1	3	64*	-2	5	1
OC(CN1CCC(O)(c2ccc(F)cc2)CC1)c1ccccc1 (configuration not stated)	nt	-48	nt	7	nt
[N-]=[N+]=CC(=O)C(c1ccccc1)(c1ccccc1)c1ccccc1	nt	76*	6	8	nt
CCCc1cc(C(=O)OC)c(NC(=O)OCC)s1	22	63*	-7	1	1
CSc1nc2sc(-c3ccccc3)cc2c(=O)n1N	4	11	-6	nt	1
CCN(CC)CCNC(=O)c1ccc2c(c1NCCO)C(=O)c1ccccc1C2=O	nt	-59	-5	56*	nt
COc1ccc(CCN(C)Cc2nc(-c3cnccn3)no2)cc1OC	nt	14	-4	7	nt
COC(=O)c1sccc1NC(=O)CSc1cccc(Cl)c1Cl	7	61*	-5	nt	0
O=C(O)c1ccccc1-c1ccccc1C(=O)c1ccccc1	nt	-67	nt	16	nt
Cc1ccc(C2C3C=CC4(O3)C2C(=O)N(CC2CCCCC2)C4C(=O)NC2CCCC2)cc1 (configuration not stated)	nt	36	nt	14	nt
O=C(Cn1nc2c3ccccc3nc(C3CC3)n2c1=O)Nc1ccc(F)cc1	nt	-12	nt	nt	nt
CCOC(=O)C1(C)/C(=N/Nc2cccc(Cl)c2)C(=O)C(=O)N1c1ccccc1 (configuration not stated)	0	-5	-5	7	0
O=C(c1cc2c(s1)CCCCC2)N1CCN(c2ncccn2)CC1	40	-11	-7	2	2
COc1nc(Cc2ccc(Cl)cc2)nc2ccccc12	1	-24	-10	5	0
CO[C@H]1/C=C/O[C@@]2(C)Oc3c(C)c(O)c4c(O)c(c(C=NN5CCN(C)CC5)c(O)c4c3C2=O)NC(=O)/C(C)=C\C=C\C(C)[C@H](O)[C@@H](C)[C@@H](O)[C@@H](C)[C@@H](OC(C)=O)[C@@H]1C (some centres not stated)	nt	-4	nt	11	nt
Cc1cc(NC(=O)c2ccc([N+](=O)[O-])o2)ccc1NC(=O)c1ccco1	5	-93	-1	64*	0
CC1CCN(C(=O)CSc2nc(COc3ccccc3)nc3ccccc23)CC1	nt	81*	nt	9	nt
CC1CCN(CC(=O)N2CCC(c3ccnc4nc(C(F)(F)F)nn34)CC2)CC1	nt	-22	nt	nt	nt
c1ccc(CCn2nnnc2CN2CCCCC2)cc1	nt	48	nt	15	nt
SMILES	ABCG2 inh	EP2 modulator	RBBP9 inh	EP2 antag	ABCB1 inh
CN1CCN(CC(=O)N2CCn3c4c(c5cc(C6CCCCC6)ccc53)CCCC42)CC1 (configuration not stated)	1	-34	-10	91*	1
CCOC(=O)C1C2C=CC3(CN(c4ccc(Cl)cc4)C(=O)C13)O2 (configuration not stated)	nt	-36	nt	11	nt
CCC(c1nnnn1C1CCCCC1)N(CCc1ccccc1C)Cc1cc2cccc(C)c2[nH]c1=O (configuration not stated)	nt	11	nt	2	nt
O=c1ccc2cc3c4c(c2o1)CCCN4CCC3	4	-51	1	7	0
Cc1cc(=O)oc2cc(OCC(=O)Nc3ccccc3-c3ccccc3)ccc12	nt	31	nt	12	nt
O=C(Cn1c(=O)sc2ccccc21)Nc1cccc2ccccc12	nt	10	nt	9	nt
O=c1[nH]c2cc3c(cc2cc1CN(C1CCCCC1)S(=O)(=O)c1ccc(Cl)cc1)OCCO3	nt	11	nt	16	nt
O=C(CC1CCS(=O)(=O)C1)Nc1ccc[nH]c1=O (configuration not stated)	1	9	16*	1	0
CCCC(C)NC(=O)C1CCN(S(=O)(=O)c2cc(Cl)ccc2Cl)CC1 (configuration not stated)	nt	-52	nt	13	nt
CCOc1ccccc1NC(=O)C(NCC1CCCCC1)c1ccccc1 (configuration not stated)	3	65*	-2	9	1
O=C(Nc1cccc2ccccc12)N1CCCN(c2c(Cl)cncc2Cl)CC1	nt	-61	-11	41*	nt
COc1ccc2c3c(cccc13)NN=C2C	nt	nt	15*	nt	nt
CCc1ccc(N(CC(=O)N2CCN(C)CC2)S(C)(=O)=O)cc1	nt	7	nt	7	nt
O=[N+]([O-])c1ccc(NC(=S)NCCc2ccc(Cl)cc2)cc1	3	-18	-31	74*	0
CC(C)[C@H]1CN(Cc2ccco2)CCN1C(=O)c1ccc2nsnc2c1	nt	-30	nt	nt	nt
COC(=O)c1ccccc1NC(=O)CSc1nc(-c2ccco2)cc(C(F)(F)F)n1	22	65*!	-10	6	2
Cn1c(SCc2ccccc2Cl)nnc1-c1cccnc1	nt	-26	nt	7	nt
Cc1cccc2cc(CN(CCO)C(=S)Nc3ccc(F)cc3)c(=O)[nH]c12	nt	-52	nt	9	nt
COc1cc(O)c(CC=C(C)C)c(O)c1C(=O)CCc1ccc(O)cc1	nt	-4	nt	76*	nt
CC(=O)O[C@H]1CC[C@@]2(C)C(C[C@@H](OC(C)=O)[C@]3(C)C2CC[C@@]2(C)[C@H](c4ccoc4)OC(=O)[C@H]4O[C@]423)C1(C)C (some centres not stated)	nt	25	nt	9	nt
O=C(CSc1ccc(-c2nc3ccccc3[nH]2)cn1)Nc1ccccc1-c1ccccc1	nt	-47	nt	12	nt
O=S(=O)(O)c1cc(O)c2c(O)c(N=Nc3cccc4ccccc34)c(S(=O)(=O)O)cc2c1	nt	-14	nt	57*	nt
NS(=O)(=O)c1ccc(N=Nc2ccc(O)c(C(=O)O)c2)cc1	nt	41	nt	10	nt
CCOc1ccc2[nH]c(=O)c(CN(Cc3ccco3)Cc3nnnn3C3CCCC3)cc2c1	nt	64*	nt	14	nt
COc1cc2cc(C#N)c(SCC(=O)N3CCCCC3)nc2cc1OC	nt	-1	nt	9	nt
CCc1c(C)sc2nc(C(C)C)n3c(=O)n(Cc4ccncc4)nc3c12	nt	61*	nt	nt	nt
N#Cc1cc2c(nc1SCc1ccccc1)CCC2	-1	40	-8	42*	0

From PubChem
